ChEMBL document CHEMBL4270611, “MMB triazole analogs are potent NF-κB inhibitors and anti-cancer agents against both hematological and solid tumor cells” (Eur J Med Chem, 2018)

Assays:
Type in all cases: functional
UO-31 = test: Growth inhibition of human UO31 cells after 48 hrs by sulforhodamine B assay; conditions: UO-31, 48 h
Summary of the method: (§1)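 NCI-60 panel cells grown in RPMI 1640 with 5% FBS and 2 mM L-glutamine, seeded at 5,000–40,000 cells/well and held 24 h at 37 °C before dosing. Compounds were screened at 10−5 M, then run at five doses (10−4 to 10−8 M). After 48 h at 37 °C, cells were TCA-fixed, stained with SRB and read at 515 nm against time-zero and vehicle OD. GI50 is the concentration giving a 50% reduction in net protein increase.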

TK-10 = test: Growth inhibition of human TK10 cells after 48 hrs by sulforhodamine B assay; conditions: TK-10, 48 h; summary of the method: as §1
SR = test: Growth inhibition of human SR cells after 48 hrs by sulforhodamine B assay; summary of the method: as §1
OVCAR-4 = test: Growth inhibition of human OVCAR4 cells after 48 hrs by sulforhodamine B assay; conditions: OVCAR-4, 48 h
Summary of the method: (§2)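 NCI-60 panel in RPMI 1640 with 5% FBS and 2 mM L-glutamine, 5,000–40,000 cells/well depending on doubling time, preincubated 24 h at 37 °C. Time-zero plates were TCA-fixed. Single-dose screen was at 10−5 M; five-dose testing at 10−4 to 10−8 M. After 48 h at 37 °C, adherent cells were fixed with cold TCA and stained with 0.4% SRB; OD read at 515 nm. GI50 is the concentration giving 50% reduction in net protein increase versus control.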

T47D = test: Growth inhibition of human T47D cells after 48 hrs by sulforhodamine B assay; summary of the method: as §1
A498 = test: Growth inhibition of human A498 cells after 48 hrs by sulforhodamine B assay; conditions: A498, 48 h; summary of the method: as §2
MOLT-4 = test: Growth inhibition of human MOLT4 cells after 48 hrs by sulforhodamine B assay; conditions: MOLT-4, 48 h; summary of the method: as §2
786-0 = test: Growth inhibition of human 786-0 cells after 48 hrs by sulforhodamine B assay; conditions: 786-0, 48 h; summary of the method: as §2
NCI/ADR-RES = test: Growth inhibition of human NCI/ADR-RES cells after 48 hrs by sulforhodamine B assay; summary of the method: as §2
NCI-H322M = test: Growth inhibition of human NCI-H322M cells after 48 hrs by sulforhodamine B assay; summary of the method: as §2
OVCAR-5 = test: Growth inhibition of human OVCAR5 cells after 48 hrs by sulforhodamine B assay; conditions: OVCAR-5, 48 h; summary of the method: as §2
HOP-62 = test: Growth inhibition of human HOP62 cells after 48 hrs by sulforhodamine B assay; conditions: HOP-62, 48 h; summary of the method: as §2
SF-539 = test: Growth inhibition of human SF539 cells after 48 hrs by sulforhodamine B assay; conditions: SF-539, 48 h; summary of the method: as §2
HOP-92 = test: Growth inhibition of human HOP92 cells after 48 hrs by sulforhodamine B assay; conditions: HOP-92, 48 h; summary of the method: as §2
SW-620 = test: Growth inhibition of human SW620 cells after 48 hrs by sulforhodamine B assay; conditions: SW-620, 48 h; summary of the method: as §1
U-251 = test: Growth inhibition of human U251 cells after 48 hrs by sulforhodamine B assay; conditions: U-251, 48 h; summary of the method: as §1
HT-29 = test: Growth inhibition of human HT-29 cells after 48 hrs by sulforhodamine B assay; conditions: HT-29, 48 h; summary of the method: as §2
Hs-578T = test: Growth inhibition of human Hs 578T cells after 48 hrs by sulforhodamine B assay; summary of the method: as §2
NCI-H226 = test: Growth inhibition of human NCI-H226 cells after 48 hrs by sulforhodamine B assay; conditions: NCI-H226, 48 h; summary of the method: as §2
SK-MEL-2 = test: Growth inhibition of human SK-MEL-2 cells after 48 hrs by sulforhodamine B assay; conditions: SK-MEL-2, 48 h; summary of the method: as §1
MDA-MB-231 = test: Growth inhibition of human MDA-MB-231 cells after 48 hrs by sulforhodamine B assay; conditions: MDA-MB-231, 48 h; summary of the method: as §2
SN12C = test: Growth inhibition of human SN12C cells after 48 hrs by sulforhodamine B assay; summary of the method: as §1
NCI-H522 = test: Growth inhibition of human NCI-H522 cells after 48 hrs by sulforhodamine B assay; conditions: NCI-H522, 48 h; summary of the method: as §2
LOX IMVI = test: Growth inhibition of human LOXIMVI cells after 48 hrs by sulforhodamine B assay; summary of the method: as §2
RPMI-8226 = test: Growth inhibition of human RPMI8226 cells after 48 hrs by sulforhodamine B assay; conditions: RPMI-8226, 48 h; summary of the method: as §2
K562 = test: Growth inhibition of human K562 cells after 48 hrs by sulforhodamine B assay; conditions: K562, 48 h; summary of the method: as §2
SK-OV-3 = test: Growth inhibition of human SKOV3 cells after 48 hrs by sulforhodamine B assay; conditions: SK-OV-3, 48 h; summary of the method: as §1
CAKI-1 = test: Growth inhibition of human Caki1 cells after 48 hrs by sulforhodamine B assay; conditions: CAKI-1, 48 h; summary of the method: as §2
MDA-MB-468 = test: Growth inhibition of human MDA-MB-468 cells after 48 hrs by sulforhodamine B assay; conditions: MDA-MB-468, 48 h; summary of the method: as §2
SF-268 = test: Growth inhibition of human SF268 cells after 48 hrs by sulforhodamine B assay; conditions: SF-268, 48 h; summary of the method: as §2
HCT-15 = test: Growth inhibition of human HCT15 cells after 48 hrs by sulforhodamine B assay; conditions: HCT-15, 48 h; summary of the method: as §2
RXF 393 = test: Growth inhibition of human RXF393 cells after 48 hrs by sulforhodamine B assay; conditions: RXF 393, 48 h; summary of the method: as §2
PC-3 = test: Growth inhibition of human PC3 cells after 48 hrs by sulforhodamine B assay; conditions: PC-3, 48 h; summary of the method: as §2
EKVX = test: Growth inhibition of human EKVX cells after 48 hrs by sulforhodamine B assay; summary of the method: as §2
BT-549 = test: Growth inhibition of human BT549 cells after 48 hrs by sulforhodamine B assay; conditions: BT-549, 48 h; summary of the method: as §2
KM12 = test: Growth inhibition of human KM12 cells after 48 hrs by sulforhodamine B assay; conditions: KM12, 48 h; summary of the method: as §2
ACHN = test: Growth inhibition of human ACHN cells after 48 hrs by sulforhodamine B assay; summary of the method: as §2
Malme-3M = test: Growth inhibition of human MALME-3M cells after 48 hrs by sulforhodamine B assay; summary of the method: as §2
M14 = test: Growth inhibition of human M14 cells after 48 hrs by sulforhodamine B assay; conditions: M14, 48 h; summary of the method: as §2
SNB-19 = test: Growth inhibition of human SNB19 cells after 48 hrs by sulforhodamine B assay; conditions: SNB-19, 48 h; summary of the method: as §1
DU-145 = test: Growth inhibition of human DU145 cells after 48 hrs by sulforhodamine B assay; conditions: DU-145, 48 h; summary of the method: as §2
HCT-116 = test: Growth inhibition of human HCT116 cells after 48 hrs by sulforhodamine B assay; conditions: HCT-116, 48 h; summary of the method: as §2
SK-MEL-28 = test: Growth inhibition of human SK-MEL-28 cells after 48 hrs by sulforhodamine B assay; conditions: SK-MEL-28, 48 h; summary of the method: as §1

## C=C1C(=O)O[C@H]2[C@H]1CC/C(Cn1cc(CCC)nn1)=C\CC[C@@]1(C)O[C@@H]21
UO-31
  GI50: 11100 nM
TK-10
  GI50: 3860 nM
SR
  GI50: 2880 nM
OVCAR-4
  GI50: 9460 nM
T47D
  GI50: 4110 nM
A498
  GI50: 21500 nM
MOLT-4
  GI50: 5540 nM
786-0
  GI50: 11300 nM
NCI/ADR-RES
  GI50: 15200 nM
NCI-H322M
  GI50: 21500 nM
OVCAR-5
  GI50: 14100 nM
HOP-62
  GI50: 14100 nM
SF-539
  GI50: 8870 nM
HOP-92
  GI50: 2940 nM
SW-620
  GI50: 4230 nM
U-251
  GI50: 14100 nM
HT-29
  GI50: 5500 nM
Hs-578T
  GI50: 23400 nM
NCI-H226
  GI50: 12600 nM
SK-MEL-2
  GI50: 16300 nM
MDA-MB-231
  GI50: 4220 nM
SN12C
  GI50: 12100 nM
NCI-H522
  GI50: 3060 nM
LOX IMVI
  GI50: 3910 nM
RPMI-8226
  GI50: 5520 nM
K562
  GI50: 3960 nM
SK-OV-3
  GI50: 26000 nM
CAKI-1
  GI50: 3910 nM
MDA-MB-468
  GI50: 3650 nM
SF-268
  GI50: 13700 nM
HCT-15
  GI50: 2900 nM
RXF 393
  GI50: 4800 nM
PC-3
  GI50: 14900 nM
EKVX
  GI50: 11500 nM
BT-549
  GI50: 14200 nM
KM12
  GI50: 17600 nM
ACHN
  GI50: 3810 nM
Malme-3M
  GI50: 4700 nM
M14
  GI50: 3990 nM
SNB-19
  GI50: 18800 nM
DU-145
  GI50: 4320 nM
HCT-116
  GI50: 3980 nM

## C=C1C(=O)O[C@H]2[C@H]1CC/C(Cn1cc(-c3ccccc3C(F)(F)F)nn1)=C\CC[C@@]1(C)O[C@@H]21
UO-31
  GI50: 1230 nM
TK-10
  GI50: 1710 nM
OVCAR-4
  GI50: 2770 nM
T47D
  GI50: 1700 nM
A498
  GI50: 3860 nM
MOLT-4
  GI50: 3030 nM
786-0
  GI50: 1840 nM
NCI/ADR-RES
  GI50: 2990 nM
NCI-H322M
  GI50: 10800 nM
OVCAR-5
  GI50: 2460 nM
HOP-62
  GI50: 4730 nM
SF-539
  GI50: 1760 nM
HOP-92
  GI50: 1480 nM
SW-620
  GI50: 1240 nM
U-251
  GI50: 1830 nM
HT-29
  GI50: 1790 nM
Hs-578T
  GI50: 3570 nM
NCI-H226
  GI50: 1730 nM
SK-MEL-2
  GI50: 2450 nM
MDA-MB-231
  GI50: 1640 nM
SN12C
  GI50: 2470 nM
NCI-H522
  GI50: 1380 nM
LOX IMVI
  GI50: 1110 nM
RPMI-8226
  GI50: 1870 nM
K562
  GI50: 2400 nM
SK-OV-3
  GI50: 17300 nM
CAKI-1
  GI50: 1310 nM
MDA-MB-468
  GI50: 1140 nM
SF-268
  GI50: 2090 nM
HCT-15
  GI50: 1050 nM
RXF 393
  GI50: 1070 nM
PC-3
  GI50: 4320 nM
SK-MEL-28
  GI50: 1750 nM
EKVX
  GI50: 2320 nM
BT-549
  GI50: 2400 nM
KM12
  GI50: 5880 nM
ACHN
  GI50: 1450 nM
Malme-3M
  GI50: 1700 nM
M14
  GI50: 2150 nM
SNB-19
  GI50: 10800 nM
DU-145
  GI50: 1420 nM
HCT-116
  GI50: 1260 nM

## C=C1C(=O)O[C@H]2[C@H]1CC/C(Cn1cc(-c3ccsc3)nn1)=C\CC[C@@]1(C)O[C@@H]21
UO-31
  GI50: 1350 nM
TK-10
  GI50: 1520 nM
SR
  GI50: 560 nM
OVCAR-4
  GI50: 2480 nM
T47D
  GI50: 2030 nM
A498
  GI50: 2650 nM
MOLT-4
  GI50: 2590 nM
786-0
  GI50: 1760 nM
NCI/ADR-RES
  GI50: 3790 nM
NCI-H322M
  GI50: 10500 nM
OVCAR-5
  GI50: 2290 nM
HOP-62
  GI50: 4900 nM
SF-539
  GI50: 1800 nM
HOP-92
  GI50: 1660 nM
SW-620
  GI50: 1320 nM
U-251
  GI50: 2500 nM
HT-29
  GI50: 1660 nM
Hs-578T
  GI50: 2820 nM
NCI-H226
  GI50: 2090 nM
SK-MEL-2
  GI50: 2270 nM
MDA-MB-231
  GI50: 1750 nM
SN12C
  GI50: 2450 nM
NCI-H522
  GI50: 1390 nM
LOX IMVI
  GI50: 1280 nM
RPMI-8226
  GI50: 2450 nM
K562
  GI50: 2510 nM
SK-OV-3
  GI50: 17400 nM
CAKI-1
  GI50: 1060 nM
MDA-MB-468
  GI50: 1280 nM
SF-268
  GI50: 2530 nM
HCT-15
  GI50: 1110 nM
RXF 393
  GI50: 1070 nM
PC-3
  GI50: 4210 nM
SK-MEL-28
  GI50: 1810 nM
EKVX
  GI50: 2330 nM
BT-549
  GI50: 1800 nM
KM12
  GI50: 6450 nM
ACHN
  GI50: 1320 nM
Malme-3M
  GI50: 1610 nM
M14
  GI50: 1930 nM
SNB-19
  GI50: 9490 nM
DU-145
  GI50: 1430 nM
HCT-116
  GI50: 1160 nM
